Measurements of several laboratories.
Lines come from different studies, so protocols differ.
CYP2C9: Cytochrome P450 2C9 (CYP2C9, Homo sapiens, UniProt P11712)

COc1ccc(-c2coc3cc(O[C@@H]4O[C@H](CO)[C@@H](O)[C@H](O)[C@H]4O)ccc3c2=O)cc1O  IC50 (CYP2C9; enzyme activity, inhibitor; human, liver microsomes): > 200 µM
Cc1ccc(-c2nnc(N[C@@H](Cc3ccc(C#N)cc3)C(=O)N3CCc4ccccc43)o2)cc1  half-life (metabolic stability; rat, liver microsomes; 10 µM, pH 7.4): 14 min
CN(C)C(=O)c1cc2cnc(Nc3ccc(-c4ccc5c(=O)cc(N6CCOCC6)oc5c4)cc3)nc2n1C1CCCC1.Cl  AUC(0-inf) (BALB/c mouse, plasma; oral, 20 mg/kg): 7810 ng·h/mL
OCc1ccc(-c2nn(Cc3ccccc3)c3ccccc23)o1  half-life (metabolic stability; rat, liver microsomes): 5 min
CSc1ccccc1C(=O)NCCn1cc(C(=O)NCc2cccc(C)n2)c(=O)c2cc3c(cc21)OC(F)(F)O3  IC50 (CYP2C9; enzyme activity, inhibitor; human, liver microsomes; 20 min, without NADPH, with preincubation): > 100 µM
CC(=O)O[C@@H]1[C@@H](O)[C@H](O[C@H]2CC[C@]34C[C@]35CC[C@]3(C)[C@@H]([C@@]6(C)CC[C@@H](C(C)(C)O)O6)[C@@H](O)C[C@@]3(C)[C@@H]5C[C@H](O[C@@H]3O[C@H](CO)[C@@H](O)[C@H](O)[C@H]3O)[C@H]4C2(C)C)OC[C@H]1O  IC50 (CYP2C9; enzyme activity, inhibitor; human, liver microsomes): > 200 µM
OCc1ccc(-c2nn(Cc3ccccn3)c3ccccc23)o1  half-life (metabolic stability; rat, liver microsomes; 1 µM, pH 7.4): 11 min
CSc1ccccc1C(=O)NCCn1cc(C(=O)NCc2cccc(C)n2)c(=O)c2cc3c(cc21)OCO3  IC50 (CYP2C9; enzyme activity, inhibitor; human, liver microsomes; 20 min, without NADPH, with preincubation): > 100 µM
N#Cc1ccc(C[C@H](NC(=O)c2cc3cc(F)ccc3[nH]2)C(=O)N2CCc3ccccc32)cc1  half-life (metabolic stability; rat, liver microsomes; 10 µM, pH 7.4): 76 min
